Test results published in ChEMBL document CHEMBL3751813, “Nonpeptidic Amphiphilic Xanthone Derivatives: Structure-Activity Relationship and Membrane-Targeting Properties” (J Med Chem, 2016).
In brackets after ≈: the same amount, converted by molar mass. Activity calls are given as the source filed them. No cut-off for these calls is given here.

What was measured:
Staphylococcus aureus [1] = assay: Antibacterial activity against clinical isolates of methicillin-resistant Staphylococcus aureus DM9808R after 24 hrs by […]; type: functional
[2] = Membrane permeabilization activity assessed as release of calcein from DOPE/DOPG large unilamellar vesicles at 0.125 to 0.5 compound:lipid ratio incubated for 30 mins by fluorescence assay; type: ADME; settings: 0.5 h
Procedure, shortened: (§1)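 Freeze-thawed, extruded, then gel-filtered. Final lipid 50 µM with compound added from DMF (<0.2%). Fluorescence at ex 490/em 520 nm over 30 min; 0.1% Triton X-100 defined 100% lysis.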

Bacillus cereus = assay: Antibacterial activity against clinical isolates of Bacillus cereus ATCC 11778 after 24 hrs by […]; type: functional; settings: ATCC 11778, 24 h
Staphylococcus aureus [3] = assay: Induction of membrane disruption in clinical isolates of Staphylococcus aureus DM4001 assessed as membrane integrity incubated for 10 mins by live/dead baclight bacterial viability assay relative to control; type: functional; set-up: concentration or dose not given beside the values
Procedure, shortened: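 Exponential-phase cells washed in 0.9% saline, OD670 0.3, exposed to compound 10 min at room temperature. Pelleted, resuspended, then stained with SYTO 9 (10 µM) plus propidium iodide (60 µM) 15 min dark. Excitation 485 nm, emission 500–700 nm; green/red ratio converted to % damage using standards of 0–100% isopropanol-killed cells.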

Staphylococcus aureus [4] = assay: Antibacterial activity against clinical isolates of Staphylococcus aureus DM4001R after 24 hrs by […]; type: functional
Staphylococcus aureus [5] = assay: Antibacterial activity against clinical isolates of methicillin-resistant Staphylococcus aureus DM21455 after 24 hrs by […]; type: functional; settings: DM21455, 24 h
[6] = Hemolytic activity against New Zealand white rabbit RBC after 1 hr by microplate reader analysis; type: ADME, cell-based, Oryctolagus cuniculus, Erythrocyte; settings: rabbit red blood cells
Procedure, shortened: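 Rabbit RBCs spun from serum at 3,000 rpm for 10 min and washed twice in PBS. Mixed with compound in DMF at 4% v/v RBCs, 1 h at 37 °C. After centrifugation, hemoglobin in the supernatant read at 576 nm. 2% Triton X-100 was the positive control and 1% DMF the negative control.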

Staphylococcus aureus [7] = assay: Induction of membrane permeabilization in clinical isolates of Staphylococcus aureus DM4001 at 10 uM measured for 200 sec by SYTOX green influx assay; type: functional, organism-based
Procedure, shortened: (§2)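 Exponential-phase cells washed twice in 20 mM PBS pH 7 and adjusted to OD620 0.09. Given 3 µM SYTOX Green and kept in the dark until fluorescence was stable, then compound added. Fluorescence followed in a stirred cuvette at ex 504/em 523 nm. Melittin 10 µg/mL was the positive control. Run at least twice; one run reported.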

[8] = Membrane permeabilization activity assessed as release of calcein from DOPE/DOPG liposomes at lipid:compound ratio of => 16 incubated for 30 mins by fluorescence assay; type: ADME; settings: 0.5 h; procedure, shortened: as §1
[9] = Membrane permeabilization activity assessed as release of calcein from DOPE/DOPG liposomes at lipid:compound ratio of 8 incubated for 30 mins by fluorescence assay; type: ADME; settings: 0.5 h; procedure, shortened: as §1
[10] = Membrane permeabilization activity assessed as release of calcein from DOPC liposomes at lipid:compound ratio of 8 incubated for 30 mins by fluorescence assay; type: ADME; settings: 0.5 h; procedure, shortened: as §1
[11] = Membrane permeabilization activity assessed as release of calcein from DOPC liposomes at lipid:compound ratio of 4 incubated for 30 mins by fluorescence assay; type: ADME; settings: 0.5 h; procedure, shortened: as §1
[12] = Membrane permeabilization activity assessed as release of calcein from DOPE/DOPG liposomes at lipid:compound ratio of 4 incubated for 30 mins by fluorescence assay; type: ADME; settings: 0.5 h; procedure, shortened: as §1
[13] = Membrane permeabilization activity assessed as release of calcein from DOPC liposomes at lipid:compound ratio of => 16 incubated for 30 mins by fluorescence assay; type: ADME; settings: 0.5 h; procedure, shortened: as §1
[14] = Selectivity index, ratio of HC50 for hemolytic activity against New Zealand white rabbit RBC to MIC for clinical isolates of Staphylococcus aureus DM4001
Staphylococcus aureus [15] = assay: Induction of membrane permeabilization in clinical isolates of Staphylococcus aureus DM4001 at 50 uM by SYTOX green uptake assay; type: functional; procedure, shortened: as §2
Staphylococcus aureus [16] = assay: Induction of membrane permeabilization in clinical isolates of Staphylococcus aureus DM4001 assessed as ATP leakage at 50 uM incubated for 10 mins by firefly luciferase based luminometry analysis; type: functional
Procedure, shortened: (§3)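 Exponential-phase cells washed twice in 20 mM PBS pH 7 and set to OD620 0.3. Exposed 10 min at 37 °C, then spun at 4000 rpm for 5 min. Supernatant mixed with luciferase reagent (1 mM DTT, 0.5 mM D-luciferin, 1.25 µg/mL firefly luciferase). Luminescence read over 30 cycles.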

Staphylococcus aureus [17] = assay: Induction of membrane permeabilization in clinical isolates of Staphylococcus aureus DM4001 assessed as ATP leakage at MIC incubated for 10 mins by firefly luciferase based luminometry analysis; type: functional; procedure, shortened: as §3
Staphylococcus aureus [18] = assay: Induction of membrane permeabilization in clinical isolates of Staphylococcus aureus DM4001 at MIC by SYTOX green uptake assay; type: functional; procedure, shortened: as §2
Staphylococcus aureus [19] = assay: Bactericidal activity against clinical isolates of methicillin resistant Staphylococcus aureus DM21455 assessed as log reduction in viability measured up to 300 mins by time kill kinetic study; type: functional, organism-based
Procedure, shortened: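 Colonies from 18–22 h TSA plates suspended in 0.31 mM phosphate buffer pH 7.2 at 10^5–10^6 CFU/mL. Treated at 1×, 2× and 4× MIC at 35 °C, sampled at 10 min, 30 min, 1 h, 2 h and 5 h. Ten-fold dilutions spread on MHA, 35 °C for 48–72 h, colonies counted. Detection limit 100 CFU/mL; bactericidal means 3-log drop versus untreated.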

Row | Structure (SMILES) | MIC (Staphylococcus aureus [1]) [µg/mL] | Activity [2] [%] | MIC (Bacillus cereus) [µg/mL] | Activity (Staphylococcus aureus [3]) [%] | MIC (Staphylococcus aureus [4]) [µg/mL] | MIC (Staphylococcus aureus [5]) [µg/mL] | HC50 at 1 h [6] [µg/mL] | Activity (Staphylococcus aureus [7]) | Activity [8] | Activity [9] | Activity [10] | Activity [11] | Activity [12] | Activity [13] | Selectivity ratio [14] | Activity (Staphylococcus aureus [15]) [cps] | Activity (Staphylococcus aureus [16]) [µM] | Activity (Staphylococcus aureus [17]) [µM] | Activity (Staphylococcus aureus [18]) [cps] | Activity (Staphylococcus aureus [19])
1 | CCN(CC)CCCCCCCCCCCCOc1cc2oc3cc(OCCCCCCCCCCCCN(CC)CC)c(OC)c(CC=C(C)C)c3c(=O)c2c(O)c1CC=C(C)C | > 50 | 60 | > 50 | 99.9 | > 50 | > 50 | > 200 | inactive |  |  |  |  |  |  |  |  |  |  |  | 
2 | COc1c(O)cc2oc3cc(O)c(CCC(C)C)c(O)c3c(=O)c2c1CCC(C)C | > 50 |  | > 50 |  | > 50 | > 50 | > 200 |  | Not Active | Not Active | Not Active | Not Active | Not Active | Not Active |  |  |  |  |  | 
3 | CCN(CC)CCCOc1cc2oc3cc(OCCCN(CC)CC)c(OC)c(CC=C(C)C)c3c(=O)c2c(O)c1CC=C(C)C | 0.78 (≈ 1.22 µM) |  | 6.25 (≈ 9.81 µM) | 46.2 | 0.78 (≈ 1.22 µM) | 0.39 (≈ 0.612 µM) |  | Active |  |  |  |  |  |  | 20.9 |  |  |  |  | 
4 | COc1c(O)cc2oc3cc(O)c(CC=C(C)C)c(O)c3c(=O)c2c1CC=C(C)C [MANGOSTIN] |  |  |  |  | 2 (≈ 4.87 µM) |  |  |  | < 10% | 16% | 14.1% | 33.6% |  | < 10% | 4.5 |  |  |  |  | 
5 | CCN(CC)CCCCCCCCOc1cc2oc3cc(OCCCCCCCCN(CC)CC)c(OC)c(CC=C(C)C)c3c(=O)c2c(O)c1CC=C(C)C | > 50 | > 70 | > 50 | 95.5 | > 50 | > 50 | 53.1 | Active |  |  |  |  |  |  |  |  |  |  |  | 
6 | COc1c(OCCCCN2CC[C@H](N(C)C)C2)cc2oc3cc(OCCCCN4CC[C@H](N(C)C)C4)c(CC=C(C)C)c(O)c3c(=O)c2c1CC=C(C)C | 6.25 (≈ 8.37 µM) |  | 6.25 (≈ 8.37 µM) |  | 12.5 (≈ 16.7 µM) | 6.25 (≈ 8.37 µM) | 28.9 |  |  |  |  |  |  |  | 2.3 | 58191 | 7.962 |  |  | 
7 | COc1c(OCCCCN(C)Cc2ccccc2)cc2oc3cc(OCCCCN(C)Cc4ccccc4)c(CC=C(C)C)c(O)c3c(=O)c2c1CC=C(C)C | > 50 |  | > 50 |  | > 50 | > 50 | > 200 |  |  |  |  |  |  |  |  | 1778 | 0.574 |  |  | 
8 | COc1c(OCCCCN2CCN(C)CC2)cc2oc3cc(OCCCCN4CCN(C)CC4)c(CC=C(C)C)c(O)c3c(=O)c2c1CC=C(C)C | 12.5 (≈ 17.4 µM) |  | 12.5 (≈ 17.4 µM) |  | 6.25 (≈ 8.69 µM) | 12.5 (≈ 17.4 µM) | 32.3 |  |  |  |  |  |  |  | 5.2 |  |  | 3.727 | 7129 | 
9 | CN[C@@H](CC(C)C)C(=O)N[C@H]1C(=O)N[C@@H](CC(N)=O)C(=O)N[C@H]2C(=O)N[C@H]3C(=O)N[C@H](C(=O)N[C@@H](C(=O)O)c4cc(O)cc(O)c4-c4cc3ccc4O)[C@H](O)c3ccc(c(Cl)c3)Oc3cc2cc(c3O[C@H]2O[C@@H](CO)[C@H](O)[C@@H](O)[C@@H]2O[C@@H]2C[C@@](C)(N)[C@@H](O)[C@@H](C)O2)Oc2ccc(cc2Cl)[C@H]1O |  |  |  |  |  |  |  |  |  |  |  |  |  |  |  |  |  |  |  | inactive
10 | O=c1c2ccc(O)cc2oc2cc(O)cc(O)c12 | > 50 |  | > 50 |  | > 50 | > 50 | > 200 |  | Not Active | Not Active | Not Active | Not Active | Not Active | Not Active |  |  |  |  |  | 
